Test results published in ChEMBL document CHEMBL1126637, “Dicarboxylate diamide dimercaptide (N2S2) technetium-99m complexes: synthesis and biological evaluation as potential renal radiopharmaceuticals” (J Med Chem, 1993).
One block for each compound: values may come before it.

Assays:
Monkey = test: Percentage of counts in the pellet/total number of counts in both supernatant and pellet in monkey plasma (n=3); type: functional
Procedure, shortened: (§1)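 Plasma from male cynomolgus monkey or male Sprague-Dawley rat blood (centrifuged 4000 rpm, 5 min). 99mTc complex in 50% ethanol/H2O (1 × 10^6 counts) incubated with 1 mL plasma at 37 °C for 30 min. Precipitation with 0.4 mL 10% trichloroacetic acid, centrifuged 4000 rpm 10 min, pellet washed twice with water. Bound = pellet counts/(pellet + supernatant + washes) counts; 3 determinations, mean ± SD.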

Rattus norvegicus [1] = species: Rattus norvegicus; test: Percentage of counts in the pellet/total number of counts in both supernatant and pellet in rat plasma (n=3); type: functional; procedure, shortened: as §1
Rattus norvegicus [2] = species: Rattus norvegicus; test: Biodistribution of the [99mTc] complex in rat blood at 10 min postinjection (3-4 rats used); type: ADME, organism-based; settings: in vivo
Procedure, shortened: (§2)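 Male Sprague-Dawley rats (200-300 g), ketamine/xylazine anesthesia (80 mg/kg : 8 mg/kg), bladder cannulated with PE 50 tubing. Given iv via femoral vein 0.2 mL saline holding the 99mTc complex (20 µCi) co-injected with [131I]OIH (7 µCi). Percent injected dose per organ from comparing tissue radioactivity against dilutions of the injected dose, corrected for 131I spillover into the 99mTc channel; mean ±SD, 3-4 rats.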

Rattus norvegicus [3] = species: Rattus norvegicus; test: Biodistribution of the [99mTc] complex in rat blood at 60 min postinjection (3-4 rats used); type: ADME, organism-based; settings: in vivo, 1 h; procedure, shortened: as §2
Rattus norvegicus [4] = species: Rattus norvegicus; test: Biodistribution of the [99mTc] complex in rat heart at 10 min postinjection (3-4 rats used); type: ADME, organism-based; settings: in vivo; procedure, shortened: as §2
Rattus norvegicus [5] = species: Rattus norvegicus; test: Biodistribution of the [99mTc] complex in rat heart at 60 min postinjection (3-4 rats used); type: ADME, organism-based; settings: in vivo, 1 h; procedure, shortened: as §2
Rattus norvegicus [6] = species: Rattus norvegicus; test: Biodistribution of the [99mTc] complex in rat intestines at 10 min postinjection (3-4 rats used); type: ADME, organism-based, Intestine; settings: in vivo; procedure, shortened: as §2
Rattus norvegicus [7] = species: Rattus norvegicus; test: Biodistribution of the [99mTc] complex in rat intestines at 60 min postinjection (3-4 rats used); type: ADME, organism-based, Intestine; settings: in vivo, 1 h; procedure, shortened: as §2
Rattus norvegicus [8] = species: Rattus norvegicus; test: Biodistribution of the [99mTc] complex in rat kidney at 10 min postinjection (3-4 rats used); type: ADME, organism-based; settings: in vivo; procedure, shortened: as §2
Rattus norvegicus [9] = species: Rattus norvegicus; test: Biodistribution of the [99mTc] complex in rat kidney at 60 min postinjection (3-4 rats used); type: ADME, organism-based; settings: in vivo, 1 h; procedure, shortened: as §2
Rattus norvegicus [10] = species: Rattus norvegicus; test: Biodistribution of the [99mTc] complex in rat liver at 10 min postinjection (3-4 rats used); type: ADME, organism-based; settings: in vivo; procedure, shortened: as §2
Rattus norvegicus [11] = species: Rattus norvegicus; test: Biodistribution of the [99mTc] complex in rat liver at 60 min postinjection (3-4 rats used); type: ADME, organism-based; settings: in vivo, 1 h; procedure, shortened: as §2
Rattus norvegicus [12] = species: Rattus norvegicus; test: Biodistribution of the [99mTc] complex in rat lung at 10 min postinjection (3-4 rats used); type: ADME, organism-based; settings: in vivo; procedure, shortened: as §2
Rattus norvegicus [13] = species: Rattus norvegicus; test: Biodistribution of the [99mTc] complex in rat lung at 60 min postinjection (3-4 rats used); type: ADME, organism-based; settings: in vivo, 1 h; procedure, shortened: as §2
Rattus norvegicus [14] = species: Rattus norvegicus; test: Biodistribution of the [99mTc] complex in rat muscle at 10 min postinjection (3-4 rats used); type: ADME, organism-based, Muscle tissue; settings: in vivo; procedure, shortened: as §2
Rattus norvegicus [15] = species: Rattus norvegicus; test: Biodistribution of the [99mTc] complex in rat muscle at 60 min postinjection (3-4 rats used); type: ADME, organism-based, Muscle tissue; settings: in vivo, 1 h; procedure, shortened: as §2
Rattus norvegicus [16] = species: Rattus norvegicus; test: Biodistribution of the [99mTc] complex in rat spleen at 10 min postinjection (3-4 rats used); type: ADME, organism-based; settings: in vivo; procedure, shortened: as §2
Rattus norvegicus [17] = species: Rattus norvegicus; test: Biodistribution of the [99mTc] complex in rat spleen at 60 min postinjection (3-4 rats used); type: ADME, organism-based; settings: in vivo, 1 h; procedure, shortened: as §2
Rattus norvegicus [18] = species: Rattus norvegicus; test: Biodistribution of the [99mTc] complex in with OIH rat kidney at 60 min postinjection (3-4 rats used); type: ADME, organism-based; settings: in vivo, 1 h; procedure, shortened: as §2
Rattus norvegicus [19] = species: Rattus norvegicus; test: Biodistribution of the [99mTc] complex with OIH in rat blood at 10 min postinjection (3-4 rats used); type: ADME, organism-based; settings: in vivo; procedure, shortened: as §2
Rattus norvegicus [20] = species: Rattus norvegicus; test: Biodistribution of the [99mTc] complex with OIH in rat intestine at 10 min postinjection (3-4 rats used); type: ADME, organism-based; settings: in vivo; procedure, shortened: as §2
Rattus norvegicus [21] = species: Rattus norvegicus; test: Biodistribution of the [99mTc] complex with OIH in rat intestine at 60 min postinjection (3-4 rats used); type: ADME, organism-based; settings: in vivo, 1 h; procedure, shortened: as §2
Rattus norvegicus [22] = species: Rattus norvegicus; test: Biodistribution of the [99mTc] complex with OIH in rat kideny at 10 min postinjection (3-4 rats used); type: ADME, organism-based; settings: in vivo; procedure, shortened: as §2
Rattus norvegicus [23] = species: Rattus norvegicus; test: Biodistribution of the [99mTc] complex with OIH in rat liver at 10 min postinjection (3-4 rats used); type: ADME, organism-based; settings: in vivo; procedure, shortened: as §2
Rattus norvegicus [24] = species: Rattus norvegicus; test: Biodistribution of the [99mTc] complex with OIH in rat liver at 60 min postinjection (3-4 rats used); type: ADME, organism-based; settings: in vivo, 1 h; procedure, shortened: as §2
Rattus norvegicus [25] = species: Rattus norvegicus; test: Biodistribution of the [99mTc] complex with OIH in rat lung at 10 min postinjection (3-4 rats used); type: ADME, organism-based; settings: in vivo; procedure, shortened: as §2
Rattus norvegicus [26] = species: Rattus norvegicus; test: Biodistribution of the [99mTc] complex with OIH in rat muscle at 10 min postinjection (3-4 rats used); type: ADME, organism-based, Muscle tissue; settings: in vivo; procedure, shortened: as §2
Rattus norvegicus [27] = species: Rattus norvegicus; test: Biodistribution of the [99mTc] complex with OIH in rat muscle at 60 min postinjection (3-4 rats used); type: ADME, organism-based, Muscle tissue; settings: in vivo, 1 h; procedure, shortened: as §2
Rattus norvegicus [28] = species: Rattus norvegicus; test: Biodistribution of the [99mTc] complex with OIH in rat spleen at 10 min postinjection (3-4 rats used); type: ADME, organism-based; settings: in vivo; procedure, shortened: as §2
Rattus norvegicus [29] = species: Rattus norvegicus; test: Biodistribution of the [99mTc] complex with OIH in rat spleen at 60 min postinjection (3-4 rats used); type: ADME, organism-based; settings: in vivo, 1 h; procedure, shortened: as §2
Rattus norvegicus [30] = species: Rattus norvegicus; test: Biodistribution of the [99mTc] complex with OIH in rat blood at 60 min postinjection (3-4 rats used); type: ADME, organism-based; settings: in vivo, 1 h; procedure, shortened: as §2
Rattus norvegicus [31] = species: Rattus norvegicus; test: Biodistribution of the [99mTc] complex with OIH in rat heart at 10 min postinjection (3-4 rats used); type: ADME, organism-based; settings: in vivo; procedure, shortened: as §2
Rattus norvegicus [32] = species: Rattus norvegicus; test: Biodistribution of the [99mTc] complex with OIH in rat heart at 60 min postinjection (3-4 rats used); type: ADME, organism-based; settings: in vivo, 1 h; procedure, shortened: as §2
Rattus norvegicus [33] = species: Rattus norvegicus; test: Biodistribution of the [99mTc] complex with OIH in rat lung at 60 min postinjection (3-4 rats used); type: ADME, organism-based; settings: in vivo, 1 h; procedure, shortened: as §2

Compound: [sequence]
Activity (Monkey; Cercopithecidae): 35.2% | Activity (Rattus norvegicus [1]): 30.3%

Injected dose (Rattus norvegicus [2]): 26.2% | Injected dose (Rattus norvegicus [3]): 15.2% | Injected dose (Rattus norvegicus [4]): 0.4% | Injected dose (Rattus norvegicus [5]): 0.3% | Injected dose (Rattus norvegicus [6]): 1.4% | Injected dose (Rattus norvegicus [7]): 1.7% | Injected dose (Rattus norvegicus [8]): 5.3% | Injected dose (Rattus norvegicus [9]): 1.9% | Injected dose (Rattus norvegicus [10]): 5% | Injected dose (Rattus norvegicus [11]): 3% | Injected dose (Rattus norvegicus [12]): 1.1% | Injected dose (Rattus norvegicus [13]): 0.7% | Injected dose (Rattus norvegicus [14]): 22.8% | Injected dose (Rattus norvegicus [15]): 20.4% | Injected dose (Rattus norvegicus [16]): 0.2% | Injected dose (Rattus norvegicus [17]): 0.1% | Injected dose (Rattus norvegicus [18]): 0.5% | Injected dose (Rattus norvegicus [19]): 4.4% | Injected dose (Rattus norvegicus [20]): 1.6% | Injected dose (Rattus norvegicus [21]): 1.6% | Injected dose (Rattus norvegicus [22]): 9.9% | Injected dose (Rattus norvegicus [23]): 3.3% | Injected dose (Rattus norvegicus [24]): 0.5% | Injected dose (Rattus norvegicus [25]): 0.2% | Injected dose (Rattus norvegicus [26]): 7.9% | Injected dose (Rattus norvegicus [27]): 1.6% | Injected dose (Rattus norvegicus [28]): < 0.1% | Injected dose (Rattus norvegicus [29]): < 0.1% | Injected dose (Rattus norvegicus [30]): 0.5% | Injected dose (Rattus norvegicus [31]): 0.1% | Injected dose (Rattus norvegicus [32]): < 0.1% | Injected dose (Rattus norvegicus [33]): < 0.1%
Compound: COC(=O)C(CC(=O)NCCNC(=O)CC(SC(=O)c1ccccc1)C(=O)OC)SC(=O)c1ccccc1 (stereo unspecified)
Activity (Monkey): 26.5% | Activity (Rattus norvegicus [1]): 22%
